Hits are enriched below; roughly 2% of the tested compounds scored in any of these assays.
SENP1 inh: SENP1 (human) catalytic domain inhibition. Q9P0U3. recombinant SENP1 catalytic domain, CyPet-SUMO1-YPet FRET cleavage. inhibition, % at 10 µM. 360,000 tested, 0.21% active;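 active = inhibition at least 30% at 10 µM, raw YFP signal under a set limit, fluorescence ratio 0.5 to 1.5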;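 note: 0% = enzyme with DMSO and 100% = no enzyme wells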
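Assay system: hSENP1 catalytic domain, recombinant. Amount: SENP1 enzyme, 20 pM final. Schedule: 50 min reaction, RT, dark. Technique: FRET, CFP and YFP emission. Control set: no-enzyme wells low, DMSO-plus-enzyme wells high control.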
Rpn11 inh: blocks the human proteasome subunit Rpn11; 360,000 tested, 0.59% active; human 26S proteasome, Ub4-pepOG fluorescence polarization; 20S core pre-blocked with epoxomicin; AID 588493; inhibition, % at 20 µM; O00487;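 active = inhibition at 20 µM, scaled to each plate's controls, above about 33%, limit read from the data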
ATG4B inhibitor: inhibitors of human ATG4B cysteine protease; 340,000 tested, 0.51% active; inhibition, % at 8.33 µM; Q9Y4P1; ATG4B cleavage of LC3-PLA2, NBD-HPC fluorescence, 1 h
HNF4A DNA FP: change in binding of human HNF4 alpha to DNA; P41235; HNF4a-FITC DNA binding, fluorescence polarization, 1 h; activity change, % at 10 µM; 360,000 tested, 0.3% active; in the data active = activity change above about 30%, passing the limit was not always enough
TPT1 inhibitor: inhibitors of Candida albicans tRNA 2'-phosphotransferase TPT1; recombinant caTPT1, FP RNA substrate dephosphorylation; inhibition, % at 5 µM; 300,000 tested, 0.81% active; AID 1962;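 active = inhibition above the mean of all tested compounds plus 3 SD, set per screening campaign, cut at about 24% in these data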;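 note: plate controls were DMSO alone for no effect and ferristatin control at 100 nM for full effect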
CSN deneddyl inh: CSN deneddylation inhibition. Q92905. Purified CSN, SCF-Nedd8-OG deneddylation, fluorescence polarization. inhibition, % at 12.5 µM. 360,000 tested, 0.38% active;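 active = pattern-corrected inhibition above about 35%, with an unprinted fluorescence ratio check between 0.5 and 1.5, limit read from the data, passing the limit was not always enough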;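 note: 0% = enzyme with substrate and 100% = substrate without enzyme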
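Material: purified human Csn5 enzyme expressed in HEK293T cells / Medium: Tris buffer pH 7.5, NaCl, DTT, Tween-20, trehalose, ovalbumin / Compound dosing: 12.5 µM single point / Schedule: 90 min incubation of compound, enzyme and substrate at room temperature / Signal: fluorescence polarization of the substrate / Control set: no-enzyme wells high, enzyme-with-substrate wells low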
caTPT1 confirm: confirmation of Candida albicans TPT1 inhibitors | shares compounds with TPT1 inhibitor | recombinant caTPT1, fluorescence polarization, RNase T1 coupled | inhibition, % at 5 µM | 2,400 tested, 74% active | AID 2149;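 active = inhibition above the primary screen limit, the mean inhibition of all tested compounds plus 3 SD, cut at about 25% in these data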
RNase T1 inh: counter-screen for TPT1 inhibitors: inhibitors of Aspergillus oryzae RNase T1; RNase T1 cleavage, fluorescence polarization, 1536-well; shares compounds with TPT1 inhibitor; AID 2153; 2,400 tested, 83% active; inhibition, % at 5 µM;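 active = inhibition above the solvent-only control well mean plus 3 SD, limit set per screening run, cut at about 23% in these data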;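 note: plate controls were DMSO wells with enzyme for no effect and wells without RNase T1 for full effect; inhibitors block cleavage so intact labeled substrate keeps polarization high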
ATG4B conf: ATG4B (human) inhibition, single-dose confirmed | inhibition, % at 8.33 µM | 320 tested, 92% active | ATG4B protease fluorescent substrate cleavage assay | AID 504757 | shares compounds with ATG4B inhibitor; in the data active = inhibition above about 39%
PLA2 counter: counter-screen for ATG4B inhibitors: human phospholipase A2; purified PLA2, NBD-C6-HPC fluorescence, 45 min; inhibition, % at 8.33 µM; 1,600 tested, 66% active; shares compounds with ATG4B inhibitor; in the data active = inhibition above about 50%
Rpn11 confirm: Rpn11 inhibition confirmation, single concentration. shares compounds with Rpn11 inh. purified human 26S proteasome, Ub4-pepOG fluorescence polarization; proteasome pretreated with epoxomicin. inhibition, % at 20 µM. 1,900 tested, 29% active. AID 602318
MMP-2 counter: MMP-2 (human) inhibition counter-screen; shares compounds with Rpn11 inh; recombinant MMP-2, FRET peptide cleavage fluorescence; inhibition, % at 20 µM; 1,900 tested, 4% active; AID 602330;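 note: human MMP-2 activated beforehand with APMA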
Thrombin FP: counter-screen for RPN11 inhibitors: inhibition of bovine thrombin. inhibition, % at 20 µM. 1,900 tested, 13% active. shares compounds with Rpn11 inh. bovine thrombin cleavage of Ub4-pepOG, fluorescence polarization;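 active = mean inhibition at least 40% at 20 µM, or signal 3 deviations below plate average, so some actives read negative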;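 note: plate controls were thrombin with DMSO for no effect and buffer wells lacking thrombin for full effect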
Active calls of the source: *; · = no result shown; + = active, no number; ! = not confirmed by another sample. Cut-off read from the data, not from the text of the source, unless noted: active = inhibition above about 40%; inactive = the rest.

SMILES	SENP1 inh	Rpn11 inh	ATG4B inhibitor	HNF4A DNA FP	TPT1 inhibitor	CSN deneddyl inh	caTPT1 confirm	RNase T1 inh	Rpn11 confirm	MMP-2 counter	Thrombin FP	others
N#C/C(=C\c1ccc(-c2ccccc2)cc1)c1nc(-c2ccco2)cs1	-26.9	55.7*	30.4	22.4	60.5*	14.4	20.6	28.1*	-1.6	-13.6	-4.7
Cc1c(N=C2Nc3cccc4cccc2c34)c(=O)n(-c2ccccc2)n1C	-29.6	·	0.1	42.6*!	87.8*	18.7	108.5*	113.6*	-9.9	-38.2	+
Cc1ccccc1N1C(=O)C(Cc2ccc(F)cc2)S/C1=C(\C#N)C(N)=O (stereo not given)	25.8	45.3*	-4.0	3.2	26.4*	3.3	6.9	10.9	6.3	-11.9	0.4
COc1ccc(CNC(=O)N2CCN(c3cccc(C)c3C)CC2)cc1OC	0.4	10.1	2.8	2.1	-2.9	-2.5	·	·	·	·	·
CN1C(=O)CC(c2cn(Cc3ccccc3)c3ccccc23)C1=O (stereo not given)	-59.1	54.1*	-5.1	17.9	26.3*	2.4	49.6*	60.8*	20.5	-28.0	23.2
Cn1c(N/N=C/c2c[nH]c3ccccc23)nc2ccccc21	-2.1	15.6	-33.6	-3.5	-0.4	2.6	·	·	·	·	·
O=C(NN1C(=O)/C(=C/C=C/c2ccco2)SC1=S)c1ccncc1	6.1	77.4*	53.6*	-45.7	86.1*	45.8	57.7*	36.2*	123.3*	54.8*	54.0*	ATG4B conf=64.6*;PLA2 counter=-2.8
Cn1nnnc1SCC(=O)Nc1ncc(Cl)cc1Cl	-0.7	1.2	4.0	-5.5	-0.3	4.0	·	·	·	·	·
Cc1ccc(C(=O)N/N=C/c2c(O)ccc3ccccc23)cn1	-27.7	122.5*	-22.1	44.7*	83.5*	23.2	92.7*	95.7*	23.3	-43.2	3.4
CC(=O)Nc1ccc(NC(=O)c2ccco2)cc1	-1.6	-4.0	-7.8	3.7	-3.4	-1.0	·	·	·	·	·
O=C1/C(=C/c2ccc(O)c(O)c2)Oc2cc(O)ccc21	-20.0	86.3*	-3.6	19.5	43.9*	29.6	57.7*	66.7*	49.0*	3.5	29.9
COc1cc(/C=C2/SC(=O)NC2=O)ccc1OC(=O)c1ccco1	5.0	4.3	-1.8	2.4	-0.7	0.4	·	·	·	·	·
Cc1ccc(OCC(=O)Nc2cccc3nsnc23)c(C)c1	-35.2	5.4	-5.4	0.0	-0.9	3.6	·	·	·	·	·
COc1cc(/C=C2/CCC/C(=C\c3cc(O)c(OC)c(Cl)c3)C2=O)cc(Cl)c1O	-4.8	63.8*	12.5	14.6	36.4*	9.4	18.7	23.2*	7.2	46.9*	5.3
O=[N+]([O-])c1ccc(N2CCCCC2)s1	6.0	54.2*	-5.2	25.3	34.7*	23.9	34.3*	45.8*	43.8*	6.2	35.1
